Test results as given in ChEMBL document CHEMBL1152746, “Inhibitors of adenosine consuming parasites through polymer-assisted solution phase synthesis of lipophilic 5'-amido-5'-deoxyadenosine derivatives” (Bioorg Med Chem, 2009).

tested on: Plasmodium falciparum; assay: Antiplasmodial activity against Plasmodium falciparum K1 as [3H]hypoxanthine uptake; assay type: functional, organism-based; details: K1, 72 h
How it was run: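 Erythrocytic stages of chloroquine- and pyrimethamine-resistant K1 strain grown in washed human A+ red cells, 2.5% hematocrit, 0.3% parasitemia. Medium was hypoxanthine-free RPMI 1640 with HEPES, NaHCO3, neomycin and AlbuMAX. DMSO stocks (10 mg/mL) tested as serial doubling dilutions for 48 h at 37 °C under 4% CO2, 3% O2, 93% N2. [3H]hypoxanthine then added for 24 h, cells harvested onto filters, scintillation counted.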

Compound	IC50 [nM]
O=C(NC[C@H]1O[C@@H](n2cnc3c(NCc4ccc(Oc5ccccc5)cc4)ncnc32)[C@H](O)[C@@H]1O)c1cc(Cl)cc(Cl)c1	3500
O=C(CCCc1c[nH]c2ccccc12)NC[C@H]1O[C@@H](n2cnc3c(NCc4ccc(Oc5ccccc5)cc4)ncnc32)[C@H](O)[C@@H]1O	> 8500
CC(C)=CC(=O)NC[C@H]1O[C@@H](n2cnc3c(NCc4ccc(Oc5ccccc5)cc4)ncnc32)[C@H](O)[C@@H]1O	4300
CC(C)CCC(=O)NC[C@H]1O[C@@H](n2cnc3c(NCc4ccc(Oc5ccccc5)cc4)ncnc32)[C@H](O)[C@@H]1O	4600
O=C(CCCc1ccccc1)NC[C@H]1O[C@@H](n2cnc3c(NCc4ccc(Oc5ccccc5)cc4)ncnc32)[C@H](O)[C@@H]1O	2600
O=C(Cc1cccc(Cl)c1)NC[C@H]1O[C@@H](n2cnc3c(NCc4ccc(Oc5ccccc5)cc4)ncnc32)[C@H](O)[C@@H]1O	3100
CCCCCn1cnc2cc(C(=O)NC[C@H]3O[C@@H](n4cnc5c(NCc6ccc(Oc7ccccc7)cc6)ncnc54)[C@H](O)[C@@H]3O)ccc21	1500
CCN(CC)CCCC(C)Nc1ccnc2cc(Cl)ccc12 (stereo unspecified) [CHLOROQUINE]	900

Now from value to compound:

IC50 [nM]	Compound
2800	O=C(CCCOc1ccccc1)NC[C@H]1O[C@@H](n2cnc3c(NCc4ccc(Oc5ccccc5)cc4)ncnc32)[C@H](O)[C@@H]1O
300	O=C(Cc1cccc2ccccc12)NC[C@H]1O[C@@H](n2cnc3c(NCc4ccc(Oc5ccccc5)cc4)ncnc32)[C@H](O)[C@@H]1O
3300	O=C(NC[C@H]1O[C@@H](n2cnc3c(NCc4ccc(Oc5ccccc5)cc4)ncnc32)[C@H](O)[C@@H]1O)c1ccc(Oc2ccccc2)cc1
2100	O=C(NC[C@H]1O[C@@H](n2cnc3c(NCc4ccc(Oc5ccccc5)cc4)ncnc32)[C@H](O)[C@@H]1O)c1ccc2c(c1)[nH]c(=O)n2Cc1ccccn1
3400	COc1cccc(CC(=O)NC[C@H]2O[C@@H](n3cnc4c(NCc5ccc(Oc6ccccc6)cc5)ncnc43)[C@H](O)[C@@H]2O)c1
3300	O=C(NC[C@H]1O[C@@H](n2cnc3c(NCc4ccc(Oc5ccccc5)cc4)ncnc32)[C@H](O)[C@@H]1O)c1ccc2c(c1)[nH]c(=O)n2COc1ccccc1
4000	O=C(NC[C@H]1O[C@@H](n2cnc3c(NCc4ccc(Oc5ccccc5)cc4)ncnc32)[C@H](O)[C@@H]1O)c1ccc2c(c1)ncn2Cc1ccccn1
900	COCCCn1c(=O)[nH]c2cc(C(=O)NC[C@H]3O[C@@H](n4cnc5c(NCc6ccc(Oc7ccccc7)cc6)ncnc54)[C@H](O)[C@@H]3O)ccc21
2700	C=CCn1cnc2cc(C(=O)NC[C@H]3O[C@@H](n4cnc5c(NCc6ccc(Oc7ccccc7)cc6)ncnc54)[C@H](O)[C@@H]3O)ccc21
2200	O=C(NC[C@H]1O[C@@H](n2cnc3c(NCc4ccc(Oc5ccccc5)cc4)ncnc32)[C@H](O)[C@@H]1O)c1ccc2c(c1)ncn2Cc1cccc2ccccc12
3100	CCCCn1c(=O)[nH]c2cc(C(=O)NC[C@H]3O[C@@H](n4cnc5c(NCc6ccc(Oc7ccccc7)cc6)ncnc54)[C@H](O)[C@@H]3O)ccc21
2600	COCCCn1cnc2cc(C(=O)NC[C@H]3O[C@@H](n4cnc5c(NCc6ccc(Oc7ccccc7)cc6)ncnc54)[C@H](O)[C@@H]3O)ccc21
2900	O=C(NC[C@H]1O[C@@H](n2cnc3c(NCc4ccc(Oc5ccccc5)cc4)ncnc32)[C@H](O)[C@@H]1O)c1ccc2c(c1)[nH]c(=O)n2CCC1=CCCCC1
